Data set [1] can be described thus: Phase I DDI study with omeprazole and magnesium/aluminum hydroxide. It is filed as in vivo, human. An outline of the steps: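 Randomized, open-label, three-fold crossover in healthy men. Test compound 5 mg single oral dose given fasting: alone; with omeprazole 40 mg QD for 5 days (pre- and co-dosed); or with a single 10 mL magnesium hydroxide 600 mg/aluminum oxide 900 mg antacid.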

Data set [2] is described as follows: Phase I DDI study with mefenamic acid. In kind it is in vivo, human.
The target of data set [3] is T1, organic cation transporter 1 (Homo sapiens, UniProt O15245).
T1 sequence (O15245 1-554): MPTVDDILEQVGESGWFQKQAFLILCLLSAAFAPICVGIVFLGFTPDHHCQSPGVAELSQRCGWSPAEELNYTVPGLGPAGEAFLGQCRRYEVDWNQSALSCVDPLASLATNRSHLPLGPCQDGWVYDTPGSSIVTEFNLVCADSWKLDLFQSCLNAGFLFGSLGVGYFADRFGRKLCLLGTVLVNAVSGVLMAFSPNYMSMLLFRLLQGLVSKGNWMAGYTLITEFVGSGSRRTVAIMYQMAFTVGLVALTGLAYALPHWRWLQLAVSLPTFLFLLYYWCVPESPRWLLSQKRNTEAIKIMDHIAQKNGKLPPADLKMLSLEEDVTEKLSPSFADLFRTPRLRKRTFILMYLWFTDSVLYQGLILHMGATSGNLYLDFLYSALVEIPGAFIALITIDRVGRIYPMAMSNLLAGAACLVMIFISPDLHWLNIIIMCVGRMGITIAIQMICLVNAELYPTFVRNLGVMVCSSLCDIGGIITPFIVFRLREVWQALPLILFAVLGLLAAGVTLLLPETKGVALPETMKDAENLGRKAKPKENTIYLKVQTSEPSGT
In words: Substrate properties towards OCT1. In kind it is in vitro ADME.

Data set [4] has as its target P-glycoprotein (Homo sapiens, UniProt P08183). Briefly: Inhibitory potential towards P-gp. In kind it is in vitro ADME.
In data set [5] the target is MATE2K (Homo sapiens, UniProt Q86VL8). Briefly: Inhibitory potency towards MATE2K. It is filed as in vitro ADME.
MATE2K, sequence (Q86VL8 1-566 isoform Q86VL8-3): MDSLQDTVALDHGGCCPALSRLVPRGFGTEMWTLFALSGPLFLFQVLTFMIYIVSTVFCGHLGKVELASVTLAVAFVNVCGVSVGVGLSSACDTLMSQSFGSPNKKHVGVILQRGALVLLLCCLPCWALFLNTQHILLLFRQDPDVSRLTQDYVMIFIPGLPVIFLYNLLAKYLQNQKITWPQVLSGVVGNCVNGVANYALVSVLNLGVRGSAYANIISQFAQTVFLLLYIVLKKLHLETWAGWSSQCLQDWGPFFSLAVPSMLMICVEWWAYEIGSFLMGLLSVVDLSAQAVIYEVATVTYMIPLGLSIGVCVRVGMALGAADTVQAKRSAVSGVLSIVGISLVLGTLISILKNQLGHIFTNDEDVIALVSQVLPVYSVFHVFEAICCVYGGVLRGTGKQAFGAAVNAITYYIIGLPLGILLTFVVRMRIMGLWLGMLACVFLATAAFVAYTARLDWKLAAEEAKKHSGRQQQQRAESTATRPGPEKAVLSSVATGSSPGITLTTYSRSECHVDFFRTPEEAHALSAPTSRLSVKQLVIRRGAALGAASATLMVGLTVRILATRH
The target of data set [6] is T1, organic cation transporter 1. In words: Inhibitory potency towards OCT1. It is filed as in vitro ADME.
For data set [7], the target named is T2, OAT1 (Homo sapiens, UniProt Q4U2R8).
T2 sequence (Q4U2R8 1-563): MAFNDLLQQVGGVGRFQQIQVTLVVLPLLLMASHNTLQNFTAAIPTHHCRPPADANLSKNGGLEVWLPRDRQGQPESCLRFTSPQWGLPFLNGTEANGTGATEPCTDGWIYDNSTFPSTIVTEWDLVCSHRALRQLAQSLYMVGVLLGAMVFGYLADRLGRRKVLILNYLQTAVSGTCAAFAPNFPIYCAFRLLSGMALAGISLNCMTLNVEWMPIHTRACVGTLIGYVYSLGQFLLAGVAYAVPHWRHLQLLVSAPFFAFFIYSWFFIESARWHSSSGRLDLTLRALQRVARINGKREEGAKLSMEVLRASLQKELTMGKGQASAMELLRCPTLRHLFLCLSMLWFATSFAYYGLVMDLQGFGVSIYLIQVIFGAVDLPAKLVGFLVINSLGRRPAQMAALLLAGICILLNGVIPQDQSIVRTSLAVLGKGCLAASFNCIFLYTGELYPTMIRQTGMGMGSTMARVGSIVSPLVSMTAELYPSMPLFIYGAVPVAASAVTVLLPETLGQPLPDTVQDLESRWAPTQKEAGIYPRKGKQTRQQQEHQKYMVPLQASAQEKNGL
Briefly: Inhibitory potency towards OAT1. In kind it is in vitro ADME.

For data set [8], the target named is T3, UGT1A1 (Homo sapiens, UniProt P22309).
T3 sequence (P22309 26-533): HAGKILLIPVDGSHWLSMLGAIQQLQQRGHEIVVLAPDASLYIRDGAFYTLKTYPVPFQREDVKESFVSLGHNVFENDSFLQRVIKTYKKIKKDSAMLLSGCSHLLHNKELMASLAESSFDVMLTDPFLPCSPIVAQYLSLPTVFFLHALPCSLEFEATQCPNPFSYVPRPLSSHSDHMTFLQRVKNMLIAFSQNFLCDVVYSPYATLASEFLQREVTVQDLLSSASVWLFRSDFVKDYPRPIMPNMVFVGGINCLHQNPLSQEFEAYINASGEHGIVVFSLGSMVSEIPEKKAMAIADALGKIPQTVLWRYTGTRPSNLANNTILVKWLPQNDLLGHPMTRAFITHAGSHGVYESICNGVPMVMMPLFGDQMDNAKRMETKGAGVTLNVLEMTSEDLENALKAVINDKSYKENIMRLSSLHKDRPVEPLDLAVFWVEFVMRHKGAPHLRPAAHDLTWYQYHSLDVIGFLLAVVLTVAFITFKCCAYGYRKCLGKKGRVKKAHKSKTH
In words: Inhibitory potency towards UGT isoforms. It is filed as in vitro ADME.

Data set [9] concerns the target T4, UGT1A4 (Homo sapiens, UniProt P22310).
T4 sequence (P22310 29-534): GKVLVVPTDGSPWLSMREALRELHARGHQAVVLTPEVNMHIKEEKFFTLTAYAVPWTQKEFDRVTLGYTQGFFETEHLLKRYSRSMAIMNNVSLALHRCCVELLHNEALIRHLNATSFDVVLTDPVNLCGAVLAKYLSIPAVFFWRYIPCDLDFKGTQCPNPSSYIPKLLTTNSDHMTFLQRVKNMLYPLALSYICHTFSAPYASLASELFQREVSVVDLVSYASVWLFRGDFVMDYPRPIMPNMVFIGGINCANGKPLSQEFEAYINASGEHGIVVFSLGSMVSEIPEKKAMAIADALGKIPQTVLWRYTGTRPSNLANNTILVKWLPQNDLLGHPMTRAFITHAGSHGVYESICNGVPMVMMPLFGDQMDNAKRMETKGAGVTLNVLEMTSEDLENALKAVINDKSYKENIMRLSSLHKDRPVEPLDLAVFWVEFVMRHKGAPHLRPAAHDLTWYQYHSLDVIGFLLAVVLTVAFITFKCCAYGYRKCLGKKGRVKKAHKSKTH
Briefly: Inhibitory potency towards UGT isoforms: UGT1A4. It is filed as in vitro ADME.

Data set [10] relates to CYP1A2. Briefly: CYP induction in cultured human hepatocytes: CYP1A2. It is filed as in vitro ADME. Conditions: three donors, up to 10,000 μg/L (23.5 µM).
For data set [11] the following is noted: cited from earlier work.
Setting [12] is: pre- and co-administration of omeprazole vs vericiguat alone.
Setting [13] is: with mefenamic acid vs vericiguat 2.5 mg SD alone, fed.

Molecules are shown by their SMILES. Where two headings read alike, the source gives them in different places.

P-glycoprotein, sequence (P08183 whole entry): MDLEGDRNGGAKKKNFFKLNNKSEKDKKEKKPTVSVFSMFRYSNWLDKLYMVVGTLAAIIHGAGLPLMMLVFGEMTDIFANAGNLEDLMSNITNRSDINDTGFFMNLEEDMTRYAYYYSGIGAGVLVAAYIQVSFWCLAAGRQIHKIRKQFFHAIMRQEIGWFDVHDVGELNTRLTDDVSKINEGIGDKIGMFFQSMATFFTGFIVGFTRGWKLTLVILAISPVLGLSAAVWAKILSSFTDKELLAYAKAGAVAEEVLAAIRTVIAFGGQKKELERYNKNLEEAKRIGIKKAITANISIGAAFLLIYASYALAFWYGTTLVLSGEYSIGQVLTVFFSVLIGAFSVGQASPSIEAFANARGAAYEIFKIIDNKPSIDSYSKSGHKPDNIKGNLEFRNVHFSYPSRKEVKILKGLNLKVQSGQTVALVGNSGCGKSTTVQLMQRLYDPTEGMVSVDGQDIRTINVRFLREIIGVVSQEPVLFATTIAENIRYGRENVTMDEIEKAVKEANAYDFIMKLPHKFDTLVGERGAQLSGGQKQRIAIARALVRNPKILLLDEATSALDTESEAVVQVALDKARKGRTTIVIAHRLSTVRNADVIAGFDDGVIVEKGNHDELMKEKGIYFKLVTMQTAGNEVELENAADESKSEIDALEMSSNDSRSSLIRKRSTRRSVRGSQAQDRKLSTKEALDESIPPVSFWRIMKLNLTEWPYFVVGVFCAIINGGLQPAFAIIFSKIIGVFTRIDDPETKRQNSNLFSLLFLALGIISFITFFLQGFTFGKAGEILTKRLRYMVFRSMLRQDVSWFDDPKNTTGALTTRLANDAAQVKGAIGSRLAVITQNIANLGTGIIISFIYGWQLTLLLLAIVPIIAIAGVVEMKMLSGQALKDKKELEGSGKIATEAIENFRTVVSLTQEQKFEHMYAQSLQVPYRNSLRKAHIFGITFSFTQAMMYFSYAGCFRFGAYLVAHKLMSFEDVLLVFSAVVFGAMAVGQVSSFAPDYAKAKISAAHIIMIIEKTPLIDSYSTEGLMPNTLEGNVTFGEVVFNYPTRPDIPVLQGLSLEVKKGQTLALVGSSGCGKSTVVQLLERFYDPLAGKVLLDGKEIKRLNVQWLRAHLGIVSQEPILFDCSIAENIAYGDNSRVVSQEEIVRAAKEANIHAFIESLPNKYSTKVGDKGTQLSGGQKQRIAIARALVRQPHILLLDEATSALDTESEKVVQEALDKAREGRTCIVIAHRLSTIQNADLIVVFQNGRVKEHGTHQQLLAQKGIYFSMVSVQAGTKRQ

Regarding `COC(=O)Nc1c(N)nc(-c2nn(Cc3ccccc3F)c3ncc(F)cc23)nc1N` [Vericiguat], in [1] (co-administration in fasting conditions of omeprazole (40 mg once daily) and magnesium/aluminum hydroxide (600/900 mg) relative to vericiguat alone), the “Reduction in the bioavailability of vericiguat” value is recorded as “about 30%”. The “Reduction of AUC of vericiguat” value in data set [1] (setting [12]) amounted to 32%. In addition, the “Reduction of Cmax of vericiguat” value in data set [1] (setting [12]) is reported as 49%. Moreover, the “Cmax of vericiguat, point estimate of treatment ratio” value in data set [1] (with omeprazole 40 mg QD vs vericiguat 5 mg SD alone, fasting) is given as 0.504; in data set [2] (setting [13]) it was 0.967. For the same molecule, in data set [2] (inhibition of UGT1A9 by mefenamic acid), the “Increase in AUC of vericiguat” value was 20%. In addition, the “AUC of vericiguat, point estimate of treatment ratio” value in data set [2] (setting [13]) is on record as 1.197. Besides, the “Substrate of organic cation transporter 1” value in data set [3] is “not a substrate”. Also, the IC50 (commonly the concentration that gives 50% inhibition) is above 100 µM in data set [4]; above 10 µM in data set [5]; above 50 µM in data set [6]; above 5 µM in data set [7]; above 50 µM in data set [8]; above 50 µM in data set [9]. The “Induction of CYP1A2” value in data set [10] is “no significant induction”. The results for the Clearance in [11] (healthy volunteers) and in data set [11] (patients with HFrEF) were 1.6 L/h and 1.3 L/h, respectively. Further, in [11] (population PK model, patients with HFrEF), the “Variability in steady-state AUC” value is reported as “about 30%”.
